Bioassay records (PubChem BioAssay)
LMPTP inh = LMPTP phosphatase inhibitors, primary screen, biochemical, fluorescence intensity, uHTS; actives 0.22% (n = 360,000); inhibition, % at 20 µM; AID 651560, 2012; recombinant LMPTP-A, OMFP fluorogenic substrate; Low molecular weight phosphotyrosine protein phosphatase (Homo sapiens), P24666;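 active means compounds that cut the enzyme signal by at least half of the control window in the single-dose screen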;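 further: plate controls were DMSO wells with enzyme plus substrate for no effect and substrate without enzyme for full effect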
Target sequence (P24666 whole entry, looked up): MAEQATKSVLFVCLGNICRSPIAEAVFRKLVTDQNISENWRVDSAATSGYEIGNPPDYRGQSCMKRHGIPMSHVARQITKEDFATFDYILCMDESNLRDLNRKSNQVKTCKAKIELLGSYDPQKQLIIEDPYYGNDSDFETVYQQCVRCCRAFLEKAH
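Test system – LMPTP-A enzyme · Amount – LMPTP-A at 0.625 nM final in the reaction · Buffer or medium – Bis-Tris pH 6.0, DTT, detergent · Reagent – OMFP 400 µM · Doses – single 20 µM dose · Schedule – reaction 50 min, room temperature, dark · Detection – fluorescence intensity of OMFP turnover product · Evaluation – percent inhibition versus substrate-only and uninhibited controls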
rCAG binder = binders of r(CAG) RNA repeats, primary screen, biochemical, fluorescence; actives 1.3% (n = 370,000); inhibition, % at 3 µM; r(CAG) RNA repeat, TO-PRO-1 dye displacement fluorescence;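 active means inhibition above the plate cutoff, the mean of all test compounds on that plate plus 3 SD, cut at about 35% in these data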;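 further: 0% = DMSO alone and 100% = 100 µM mitoxantrone as full dye displacement; higher means more dye released from RNA so lower well fluorescence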
Scp1 inh = Scp-1 phosphatase inhibitors, primary screen, biochemical, colorimetric, uHTS | Recombinant Scp1, phosphopeptide, malachite green phosphate absorbance | inhibition, % at 20 µM | actives 0.88% (n = 340,000) | AID 493091, 2011;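 active means inhibition above about 50% at 20 µM, limit read from the data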;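 further: plate controls were DMSO wells with enzyme for no effect and wells lacking enzyme for full effect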
Target sequence (Q9GZU7 76-261 limits assumed): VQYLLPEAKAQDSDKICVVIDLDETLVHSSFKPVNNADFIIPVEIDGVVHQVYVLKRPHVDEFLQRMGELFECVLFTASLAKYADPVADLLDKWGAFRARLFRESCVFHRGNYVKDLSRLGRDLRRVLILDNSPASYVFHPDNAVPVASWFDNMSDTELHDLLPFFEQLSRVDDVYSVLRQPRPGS
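Test system: SCP-1 phosphatase catalytic domain, residues 76-261; measured by: colorimetric phosphate reagent with accelerator and stabiliser, absorbance at 630 nm; timing: enzyme reaction 45 min at room temperature, colour 5 min, stabilisation 30 min; also added: Phosphorylated 17-residue peptide substrate; compound dosing: one concentration, 20 µM, with 1.0% DMSO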
NadD block = inhibitors of S. aureus NadD, primary screen, biochemical, colorimetric, uHTS. Nicotinate-nucleotide adenylyltransferase NadD (Staphylococcus aureus N315). purified NadD enzyme, colorimetric absorbance read-out. inhibition, % at 20 µM. actives 0.78% (n = 360,000); in the data active means inhibition above about 26%
STEP block = STEP phosphatase inhibitors, primary screen, biochemical, fluorescence intensity, uHTS; actives 0.25% (n = 360,000); AID 588621, 2011; Tyrosine-protein phosphatase non-receptor type 5 (Homo sapiens), P54829; recombinant STEP, OMFP fluorogenic substrate; inhibition, % at 20 µM;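 active means inhibition at 20 µM, scaled per plate between control wells, above about 37%, limit read from the data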;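 further: 0% = DMSO with enzyme and substrate and 100% = substrate only without enzyme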
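medium = Bis-Tris buffer pH 6.0, 2.5 mM DTT, 0.005% Tween 20 | test system = STEP (striatal-enriched tyrosine phosphatase) enzyme, cell-free | measure = normalized % inhibition | compound dosing = 20 µM, 1% DMSO | also added = 25 µM OMFP | schedule = reaction 20 min, ambient temperature | measured by = fluorescence read at 480 nm ex / 540 nm em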
Starred values were filed as active, the others as inactive; . = not tested or not shown. Only some compounds are listed: those with a hit (about 2.6% of all), similar ones and a draw of the others.

SMILES	LMPTP inh	rCAG binder	Scp1 inh	NadD block	STEP block
CC(=O)Nc1ccc(N2C(=O)c3ccc(C(=O)Nc4nnc(SCc5ccc(F)cc5)s4)cc3C2=O)cc1	1	5	-5	31*	1
O=C1/C(=C\c2ccco2)SC(=S)N1c1ccc(O)cc1	-2	16	-5	-3	3
O=S1(=O)c2c(cccc2N2CCSCC2)Oc2ccccc2CN1Cc1cn(Cc2ccc(Cl)cc2)nn1	.	4	.	.	.
O=C(O)c1ccc(N2C(=O)/C(=C/C=C/c3ccccc3)SC2=S)cc1	0	13	-2	1	2
COc1ccc2cc3c(N)c(C(=O)NCc4ccco4)sc3nc2c1	2	18	0	16	1
CCCC1=NN2C(=N)/C(=C\c3cc(C)n(-c4cccc(C)c4)c3C)C(=O)N=C2S1	-1	5	-4	53*	-1
COc1cc(/C=N/NC(=O)c2cc(O)cc(O)c2)ccc1OC(=O)c1ccccc1	13	24	62*	11	67*
c1ccc(CN2CCC(Nc3nc(-c4ccccc4)nc4ccccc34)CC2)cc1	80*	2	-4	12	0
COC(=O)c1cc(-c2ccc(Oc3ccccc3)cc2)c(=O)n2c1CCC2	.	0	.	.	.
O=C(CNS(=O)(=O)c1cccc2ccccc12)N1CCN(c2ncccn2)CC1	.	4	.	.	.
CC(COc1cc(F)cc(C#N)c1)CN1CCC(C(O)(c2ccccc2)c2ccccc2)CC1 (stereo not drawn)	.	-2	.	.	.
COc1cccc(/C=N/NC(=O)c2cc(-c3ccccn3)nc3ccccc23)c1O	1	19	-3	48*	-3
CCOn1c(=O)c(-c2ccccc2)[n+]([O-])c2ccccc21	-1	5	-13	-6	-2
Cc1cc(C)nc(OC(C(=O)O)C(OCc2ccccc2)(c2ccccc2)c2ccccc2)n1 (stereo not drawn)	0	29	9	6	-2
COC(=O)C(C(=O)OC)[C@H]1C=C[C@@H](C(=O)NS(=O)(=O)c2ccc(C)cc2)N(C(C)=O)C1	.	10	.	.	.
COc1cc(CCC(C)=O)ccc1OC(=O)c1c(-c2c(F)cccc2Cl)noc1C	.	1	.	.	.
CSc1nc(N(C)CCO)c2sc3nc(-c4ccco4)c4c(c3c2n1)CCC4	2	.	79*	9	5
Cc1ccc(S(=O)(=O)c2c(N)n(Cc3ccco3)c3nc4ccccc4nc23)cc1C	3	17	5	47*	1
Cc1cc(NS(=O)(=O)c2ccc(NC(=S)NC(=O)c3ccc(Cl)cc3Cl)cc2)no1	2	65*	-16	12	0
COc1cccc(-c2cccc(-c3nc(C(=O)NCc4ccc(Oc5ccccc5)cc4)cc4c3[C@H](CCO)N(S(=O)C(C)(C)C)C4)c2)c1 (stereo partly drawn)	2	.	.	31*	5
C/C(=N\Nc1nc(-c2cc(C)ccc2C)cs1)c1cc2ccccc2oc1=O	0	14	-1	4	-2
Cc1cc(SCC(=O)N/N=C/c2ccc(O)c(O)c2O)c(C)cc1Br	11	55*	-14	13	3
Nc1ccc(OCCCc2c(N)nc(N)nc2N)cc1	87*	5	-11	44*	3
CCOc1ccc(S(=O)(=O)Nc2ccc(C(=O)N/N=C(\C)c3ccc(-n4ccnc4)cc3)cc2)cc1	6	13	0	42*	5
O=C(N=Nc1c(O)[nH]c2ccccc12)c1cccc(S(=O)(=O)N2CCCCC2)c1	9	2	13	10	-1
SMILES	LMPTP inh	rCAG binder	Scp1 inh	NadD block	STEP block
Oc1ccc(CCNc2c3ccccc3nc3ccccc23)cc1O	47*	14	-10	1	2
C=CCSc1nnc2c(n1)OC(c1c(C)[nH]n(-c3ccccc3)c1=O)Nc1ccccc1-2 (stereo not drawn)	0	41*	1	14	-1
Cc1c2cc[n+](CCN3CCCCC3)cc2c(C)c2c1[nH]c1ccc(O)cc12	48	.	-10	48*	5
COc1ccc(C(=O)N/N=C(\C)c2ccc3c(c2)C2C=CCC2C(c2ccccc2)N3)cc1 (stereo not drawn)	2	.	3	52*	3
NC(=O)N/N=C/c1ccc(N2CCOCC2)s1	-1	3	3	2	-2
COc1cccc(-c2noc(Cn3nc(C(=O)O)c4ccccc4c3=O)n2)c1	1	-3	-8	-3	2
Cc1ccc(OCC(=O)N/N=C\c2ccc(C)o2)c(C)c1	0	-5	-1	-3	-1
O=C(C1=C[C@@H]2[C@H]3C(=O)N(c4cccc(Cl)c4)C(=O)[C@H]3[C@@H](C(=O)c3ccc(Cl)cc3)N2C=C1)c1ccccc1	3	.	-10	57*	4
O=C(O)CN1C(=O)/C(=C\c2cn(-c3ccccc3)nc2-c2ccccc2)SC1=S	2	.	22	31*	9
COc1ccc(/C=C2\SC(=S)N(CCCC(=O)NNC(=O)c3ccccc3O)C2=O)cc1	2	2	5	38*	2
CC(C)C(C(=O)O)N1C(=O)/C(=C/C=C/c2ccco2)SC1=S (stereo not drawn)	78*	.	97*	46*	92*
O=C(NC(=S)Nc1cc([N+](=O)[O-])ccc1O)c1ccc2c(c1)OCO2	58*	9	-5	1	14
COc1ccc(CN2C[C@H](COCc3ccccc3)Oc3cccc(F)c3S2(=O)=O)cc1	.	5	.	.	.
Cc1ccccc1NC(=O)c1c(C)[nH]c(=S)c(C#N)c1-c1ccc(Cl)cc1	-2	15	-10	18	-1
Cc1ccc(/C=C2\SC(=S)N(/N=C/c3cc([N+](=O)[O-])ccc3O)C2=O)o1	53*	.	57*	37*	17
CN1CCN(c2ccc3c(c2)Oc2ccccc2CN(Cc2cn(Cc4ccc(C(F)(F)F)cc4)nn2)S3(=O)=O)CC1	.	7	.	.	.
CCn1cc(C(=O)O)c(=O)c2cc(F)c(N3CCN(C(=S)NC(=O)c4ccccc4F)CC3)cc21	70*	1	-12	3	2
CCOC(=O)C(C(=O)Nc1cccc(C)n1)C1CCCCC1 (stereo not drawn)	-3	-6	2	-7	1
CCCNC(=O)Cn1c(=O)/c(=C\c2ccc(-c3ccc([N+](=O)[O-])cc3)o2)s/c1=C\C(=O)C(C)(C)C	4	.	-8	30*	-104
O=C(NCC1CCN(C(=O)C(=O)c2cccs2)CC1)c1ccc2c(c1)OCO2	.	2	.	.	.
Oc1nc(Nc2cccc(Cl)c2)sc1/C=C1\C=Nc2ccccc21	3	55*	-8	18	-2
COC(=O)c1cc(NS(=O)(=O)c2ccc(N3CCCCC3)c([N+](=O)[O-])c2)cc(C(=O)OC)c1	2	69*	-4	3	2
O=C(N[C@@H](Cc1cccnc1)C(=O)N1CCC[C@H]1C(=O)NCCc1ccccc1Cl)c1ccc(Cl)cc1Cl	.	-1	.	.	.
COc1ccc(C2CC(=O)C(c3ccc(C#N)cc3)=CN2Cc2ccccc2)cc1 (stereo not drawn)	.	4	.	.	.
COc1cccc2cc(C(=O)N3CCN(C(=O)c4ccco4)CC3)c(=O)oc12	-1	-3	-1	4	-2
